Screening data deposited in PubChem by Johns Hopkins Ion Channel Center.
Hits are enriched below; roughly 2.3% of the tested compounds scored in any of these assays.
TRPC4 agonist: opens the mouse TRPC4 cation channel; Q9QUQ5; HEK293 TRPC4beta/mu-opioid, Fluo4 calcium fluorescence; hits give high values; B-score at 10 µM; hit rate 0.49% among 310,000;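 active = B-score above 5 SD of library B-scores, and initial fluorescence ratio not above library mean plus 5 SD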;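 note: positive B-score marks a calcium rise read as TRPC4 activation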
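Assay system: HEK293 stable line with TRPC4beta plus mu-opioid receptor. Times: dye 45 min RT, read 110 s. Measured by: kinetic Fluo4 calcium fluorescence. Measure: B score of integrated ratio. Controls: assay buffer as low control, maximal DAMGO as high control.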
TRPC4 potent: allosteric potentiators of mouse TRPC4 channel; Q9QUQ5; HEK293 TRPC4beta/mu-opioid, DAMGO EC20, Fluo-4 Ca2+ flux; hits give high values; B-score at 10 µM; hit rate 0.42% among 310,000; AID 2227;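 active = B-score of calcium response area above 5 SD of library B-scores, with initial fluorescence ratio within 5 SD of library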;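 note: B-score of integrated fluorescence ratio over time as area under calcium response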
TRPC4 block: blocks the mouse TRPC4 cation channel; HEK293 TRPC4beta/mu-opioid, DAMGO-evoked Fluo4 calcium flux; hits give low values; hit rate 0.39% among 300,000; B-score at 10 µM; Q9QUQ5;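 active = B-score over 3 SD under the library average, no early fluorescence shift, positive overall ratio signal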
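Assay system – HEK293 line stably carrying TRPC4beta and mu-opioid receptor · Doses – single dose · Detection – Fluo4 calcium-dye fluorescence, kinetic read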
TRPC6 activator: mouse TRPC6 channel activation. hit rate 0.13% among 310,000. B-score at 10 µM. HEK293-TRPC6 membrane potential dye fluorescence; hits give high values. Q61143;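 active = B-score of the integrated fluorescence ratio above library mean plus 3 SD, and starting fluorescence ratio within library mean plus 5 SD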;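 note: higher score means more depolarization so channel activation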
Target sequence (Q61143 whole entry, looked up): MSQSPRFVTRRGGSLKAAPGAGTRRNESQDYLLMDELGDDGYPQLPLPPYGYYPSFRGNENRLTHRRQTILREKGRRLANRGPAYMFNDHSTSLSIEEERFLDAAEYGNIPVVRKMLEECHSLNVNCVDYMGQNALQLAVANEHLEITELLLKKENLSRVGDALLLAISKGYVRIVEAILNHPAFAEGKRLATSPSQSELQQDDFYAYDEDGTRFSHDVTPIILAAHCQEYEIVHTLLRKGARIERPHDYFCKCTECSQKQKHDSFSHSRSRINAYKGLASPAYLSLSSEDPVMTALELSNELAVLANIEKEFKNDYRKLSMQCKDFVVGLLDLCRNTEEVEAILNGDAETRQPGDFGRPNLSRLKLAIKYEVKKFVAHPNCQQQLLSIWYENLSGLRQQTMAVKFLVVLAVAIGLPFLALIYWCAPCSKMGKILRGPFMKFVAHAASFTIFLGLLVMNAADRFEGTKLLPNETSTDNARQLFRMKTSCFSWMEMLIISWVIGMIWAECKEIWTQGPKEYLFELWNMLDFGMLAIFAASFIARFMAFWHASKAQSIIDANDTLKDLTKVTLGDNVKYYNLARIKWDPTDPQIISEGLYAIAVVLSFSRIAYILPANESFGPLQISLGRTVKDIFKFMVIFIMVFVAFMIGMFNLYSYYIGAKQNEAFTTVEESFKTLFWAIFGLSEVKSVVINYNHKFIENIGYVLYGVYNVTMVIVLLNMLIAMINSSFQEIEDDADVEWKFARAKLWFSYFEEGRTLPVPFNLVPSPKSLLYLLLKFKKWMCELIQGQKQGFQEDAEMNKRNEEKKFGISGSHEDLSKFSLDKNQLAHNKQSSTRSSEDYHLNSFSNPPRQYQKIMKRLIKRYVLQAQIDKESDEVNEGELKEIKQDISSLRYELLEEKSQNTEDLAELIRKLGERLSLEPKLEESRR
TRPC6 inh: mouse TRPC6 channel inhibition | hit rate 1.1% among 310,000 | HEK293-TRPC6, membrane potential dye, ACh-evoked depolarization; hits give low values | B-score at 10 µM | AID 2553;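 active = B-score under library mean minus 3 SD, initial fluorescence not abnormally high, positive integrated signal ratio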;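 note: B-score derived from integrated fluorescence ratio over the kinetic read; more negative B-score means stronger inhibition of depolarization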
TRPC4 spec 2: mouse TRPC4 off-target activity of TRPC6 inhibitors, second screen. inhibition, % at 10 µM. HEK293 TRPC4/MOR, membrane potential dye fluorescence; channel activated by saturating DAMGO dose. AID 2776. hit rate 42% among 920. shares compounds with TRPC6 inh;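 active = compounds whose fluorescence signal differed from control wells by over 3 SD, either direction, in both duplicate plates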
TRPC4 spec: mouse TRPC4 off-target activity of TRPC6 inhibitors | HEK293 TRPC4/mu-opioid, membrane potential fluorescence | hit rate 61% among 920 | activity change, negative = inhibition, % at 10 µM | AID 2777 | shares compounds with TRPC6 inh;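 active = rise or fall in signal beyond 3 SD of buffer-only wells in both replicate plates, either sign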;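 note: integrated kinetic ratio of fluorescence range over baseline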
HEK293 MPD ctr 2-1: parental HEK293 nonspecific activity of TRPC6 inhibitors, second screen; shares compounds with TRPC6 inh; parental HEK293 membrane potential dye fluorescence; maximal acetylcholine challenge after compound addition; signal change vs control, % at 10 µM; hit rate 31% among 920; AID 2779;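 active = membrane potential signal moving either way by over 3 SD of the maximum-effect control, in both duplicate plates, meaning non-specific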
HEK293 MPD ctr-1: counter-screen for TRPC6 inhibitors: effect in parental HEK293 cells. shares compounds with TRPC6 inh. parental HEK293 membrane potential dye fluorescence. membrane potential signal change, % at 10 µM. hit rate 60% among 920. AID 2780;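 active = membrane potential signal shifting up or down by more than 3 SD of buffer-only wells, on both duplicate plates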
HEK293 MPD ctr-2: parental HEK293 nonspecific activity of TRPC6 modulators | shares compounds with TRPC6 inh | membrane potential dye fluorescence | membrane potential signal change, % at 10 µM | hit rate 51% among 2,400;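 active = membrane potential signal moves up or down beyond 5 SD from buffer-only wells, on both duplicate plates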
HEK293 MPD ctr 2-2: parental HEK293 nonspecific activity of TRPC6 modulators, second screen. inhibition, % at 10 µM. hit rate 14% among 2,400. membrane potential dye fluorescence; after compound, maximal acetylcholine stimulation. shares compounds with TRPC6 inh;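 active = membrane potential signal drops by more than 5 SD from the mean control signal, in both duplicate plates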;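 note: plate controls were acetylcholine ECmax control wells for no effect and buffer only wells for full effect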
TRPC4/MOR mod: tests whether TRPC6 modulators also affect mouse TRPC4; AID 488927; HEK293 TRPC4/mu-opioid, membrane potential fluorescence; shares compounds with TRPC6 inh; hit rate 69% among 2,400; percent change from control (negative = decrease, positive = increase), % at 10 µM;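 active = membrane potential signal moved up or down beyond 5 SD of buffer control wells, in both duplicate plates, actives on both sides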;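 note: plate controls were assay buffer wells for no effect and DAMGO maximal-effect wells for full effect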
TRPC4/MOR inh 2: second selectivity test of TRPC6 modulators against mouse TRPC4; shares compounds with TRPC6 inh; HEK293 TRPC4/mu-opioid, membrane potential dye fluorescence; stimulated with maximal-effect DAMGO; inhibition, % at 10 µM; hit rate 55% among 2,400;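 active = drop in membrane potential signal beyond 5 SD of the control wells in both duplicate plates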;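 note: TRPC4 counter screen for TRPC6 hits run under conditions tuned for TRPC6 not TRPC4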
TRPC6 inh conf: mouse TRPC6 inhibitor confirmation; shares compounds with TRPC6 inh; HEK293-TRPC6, membrane potential dye, ACh-evoked depolarization; inhibition, % at 10 µM; hit rate 43% among 3,300;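 active = fluorescence ratio falls more than 5 SD below the full-stimulation control mean, in both duplicate runs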;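 note: integrated fluorescence ratio of peak minus minimum over baseline after agonist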
TRPC6 act conf: mouse TRPC6 activator confirmation; shares compounds with TRPC6 inh; HEK293-TRPC6 membrane potential dye fluorescence, FDSS; activation, % at 10 µM; hit rate 11% among 2,800; AID 488961;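 active = ratio signal rise beyond 5 SD above unstimulated control wells' mean, seen in both duplicate runs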;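 note: plate controls were buffer EC0 wells for no effect and acetylcholine ECmax response for full effect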
Starred values were filed as active, the others as inactive; i = inactive; nt = not tested or not shown.

SMILES	TRPC4 agonist	TRPC4 potent	TRPC4 block	TRPC6 activator	TRPC6 inh	HEK293 MPD ctr-2	HEK293 MPD ctr 2-2	TRPC4/MOR mod	TRPC4/MOR inh 2	TRPC6 inh conf	TRPC6 act conf	others
CN1CCCC1CCNc1ccc2oc3ccccc3c(=O)c2c1 (stereo unspecified)	i	i	i	i	-5.6*	178%*	i	14%*	44%*	44%*	nt
CCOC(=O)C1(Cc2cccc(Cl)c2)CCCN(C(=O)CCSC)C1 (stereo unspecified)	i	i	i	i	-5.3*	152%*	i	36%*	i	54%*	nt
Cc1ccc(NC(=O)C(NC2CCCC2)c2ccccc2)cc1Cl (stereo unspecified)	i	i	i	i	i	nt	nt	nt	nt	nt	nt
Fc1ccccc1CNCCC(Cc1ccccc1)c1ccc2c(c1)OCO2 (stereo unspecified)	70*	i	-8*	i	-6.3*	119%*	i	48%*	69%*	i	nt
CN(C(=O)c1cc2c(=O)n3ccccc3nc2n1C)C1CCCCC1	i	i	i	i	i	nt	nt	nt	nt	nt	nt
CC1CCCCN1S(=O)(=O)c1csc(C(N)=O)c1 (stereo unspecified)	i	i	i	i	i	nt	nt	nt	nt	nt	nt
CCN1CCN(c2nc3c(C)cccn3c(=O)c2/C=C(\C#N)S(=O)(=O)c2ccc(C)cc2)CC1	i	i	i	i	-5.1*	-77%*	i	-22%*	96%*	i	i
COc1ccc(-c2[nH]ncc2-c2ccc(Cl)cc2)c(O)c1	i	i	i	i	i	nt	nt	nt	nt	nt	nt
O=C(CCNC(=O)C1CCN(S(=O)(=O)c2ccc(F)cc2)CC1)NCCc1ccc(Cl)cc1	i	i	i	i	i	nt	nt	nt	nt	nt	nt
CCCOc1ccc2cc(C(=O)NCc3ccccc3)c(=O)oc2c1	i	i	i	i	i	nt	nt	nt	nt	nt	nt
CN1CCN(c2ncnc3sc(-c4ccccc4)cc23)CC1	i	i	i	i	-6.2*	i	i	i	38%*	i	i
COc1cc(/C=N/n2cnnc2)ccc1OCC(=O)N1CCOCC1	i	i	i	i	-7.2*	-334%*	i	-54%*	44%*	46%*	i
COc1ccc(CNC(=O)C2Cc3cc(S(=O)(=O)N4CCCC4)ccc3N2C(C)=O)c(OC)c1 (stereo unspecified)	i	i	i	i	i	nt	nt	nt	nt	nt	nt
CCC(C)(C)NC(=O)C(c1ccc(C)o1)N(Cc1ccc2c(c1)OCO2)C(=O)c1snc(C(N)=O)c1N (stereo unspecified)	i	i	i	i	i	nt	nt	nt	nt	nt	nt
COC(c1ccccc1)c1nnc(CCC(=O)N(C)Cc2cccc(-n3cccn3)c2)o1 (stereo unspecified)	i	i	i	16*	i	i	i	8.5%*	i	i	i
